Results taken from ChEMBL document CHEMBL1781898, “Orally active achiral N-hydroxyformamide inhibitors of ADAM-TS4 (aggrecanase-1) and ADAM-TS5 (aggrecanase-2) for the treatment of osteoarthritis” (Bioorg Med Chem Lett, 2011).
pIC50: −log10 of the molar value.

Experiments:
[1] = Oral bioavailability in rat; type: ADME, organism-based; settings: in vivo
[2] = Half life in rat at 2 mg/kg, iv; type: ADME, organism-based; parameters: dose 2 mg/kg, route intravenous; settings: in vivo
Method in brief: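 Rat iv PK: 2 mg/kg iv, n = 2 animals; clearance, half-life and Vdss determined.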

Cytochrome P450 2C19 = Cytochrome P450 2C19 (Homo sapiens, UniProt P33261); assay: Inhibition of CYP2C19; type: ADME
Method in brief: (§1)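 Inhibition of cytochrome P450 isoforms 1A2, 2C9, 2C19, 2D6 and 3A4, reported as pIC50.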

[3] = Intrinsic clearance in human hepatocytes measured per million cells; type: ADME, cell-based, Liver, Hepatocyte
Method in brief: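 Human hepatocyte metabolism; intrinsic clearance expressed as μL/min/10⁶ cells, reported as mean of six separate experiments.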

[4] = Clearance in rat at 2 mg/kg, iv and 3 to 10 mg/kg, po; type: ADME, organism-based; settings: in vivo
[5] = Half life in dog at 1 mg/kg, iv and 1 mg/kg, po; type: ADME, organism-based, Canis lupus familiaris; settings: in vivo
[6] = Apparent permeability across apical to basolateral side in human Caco2 cells at 10 uM; type: ADME, cell-based; settings: Caco-2
[7] = Half life in rat at 2 mg/kg, iv and 3 to 10 mg/kg, po; type: ADME, organism-based; settings: in vivo
Collagenase 3 = Collagenase 3 (Homo sapiens, UniProt P45452); assay: Inhibition of recombinant human MMP-13 assessed as substrate cleavage after 20 hrs by fluorescence assay
Method in brief: (§2)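 Enzyme inhibition IC50s derived from at least six measurements, standard errors normally <5% within an assay; a standard compound run to keep assay-to-assay variability within twofold.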

[8] = Volume of distribution at steady state in mouse; type: ADME, organism-based; settings: in vivo, read-out: Vdss
[9] = Volume of distribution at steady state in rat at 2 mg/kg, iv and 3 to 10 mg/kg, po; type: ADME, organism-based; settings: in vivo, read-out: Vdss
[10] = Volume of distribution at steady state in dog at 1 mg/kg, iv and 1 mg/kg, po; type: ADME, organism-based, Canis lupus familiaris; settings: in vivo, read-out: Vdss
Cytochrome P450 1A2 = target: T1, Cytochrome P450 1A2 (Homo sapiens, UniProt P05177); assay: Inhibition of CYP1A2; type: ADME; method in brief: as §1
T1 sequence (P05177 whole entry): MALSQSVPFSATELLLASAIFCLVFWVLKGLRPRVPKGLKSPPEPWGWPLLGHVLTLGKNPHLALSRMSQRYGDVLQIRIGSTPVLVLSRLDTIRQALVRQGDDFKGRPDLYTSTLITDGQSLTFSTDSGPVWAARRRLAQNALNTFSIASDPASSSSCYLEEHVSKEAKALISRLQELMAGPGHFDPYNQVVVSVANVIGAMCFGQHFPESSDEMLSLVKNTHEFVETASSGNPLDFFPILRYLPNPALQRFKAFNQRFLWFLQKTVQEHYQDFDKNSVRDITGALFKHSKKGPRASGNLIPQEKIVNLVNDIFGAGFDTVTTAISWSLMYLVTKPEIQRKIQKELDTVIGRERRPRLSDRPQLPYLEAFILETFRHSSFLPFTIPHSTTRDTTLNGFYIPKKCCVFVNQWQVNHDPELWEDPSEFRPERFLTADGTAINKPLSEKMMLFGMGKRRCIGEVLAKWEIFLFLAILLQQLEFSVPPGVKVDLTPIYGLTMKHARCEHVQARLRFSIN

Cytochrome P450 2C9 = Cytochrome P450 2C9 (Homo sapiens, UniProt P11712); assay: Inhibition of CYP2C9; type: ADME; method in brief: as §1
[11] = Clearance in mouse; type: ADME, organism-based; settings: in vivo
[12] = Half life in mouse; type: ADME, organism-based; settings: in vivo
Interstitial collagenase = target: T2, Interstitial collagenase (Homo sapiens, UniProt P03956); assay: Inhibition of recombinant human MMP-1 assessed as substrate cleavage after 20 hrs by fluorescence assay; method in brief: as §2
T2 sequence (P03956 whole entry): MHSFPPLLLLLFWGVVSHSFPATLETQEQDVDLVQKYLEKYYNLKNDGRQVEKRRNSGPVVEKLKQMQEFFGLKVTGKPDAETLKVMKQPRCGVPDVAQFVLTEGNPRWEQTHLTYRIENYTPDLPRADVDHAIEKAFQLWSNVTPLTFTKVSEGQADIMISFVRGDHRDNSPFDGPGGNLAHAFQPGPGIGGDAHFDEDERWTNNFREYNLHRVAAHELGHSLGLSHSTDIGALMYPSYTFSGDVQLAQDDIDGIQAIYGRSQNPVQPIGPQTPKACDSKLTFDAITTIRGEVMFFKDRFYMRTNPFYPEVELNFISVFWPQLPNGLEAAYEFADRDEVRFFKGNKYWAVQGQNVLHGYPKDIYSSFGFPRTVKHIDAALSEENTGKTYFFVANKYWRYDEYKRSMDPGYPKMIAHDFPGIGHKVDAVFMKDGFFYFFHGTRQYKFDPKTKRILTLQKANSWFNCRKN

[13] = Intrinsic clearance in human liver microsomes; type: ADME, Microsome
Method in brief: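 Human liver microsome metabolism; intrinsic clearance expressed as μL/min/mg, reported as mean of eight separate experiments.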

[14] = Free drug level in rat; type: ADME, organism-based; settings: in vivo
[15] = target: 72 kDa type IV collagenase (Homo sapiens, UniProt P08253); assay: Inhibition of recombinant human MMP-2 assessed as substrate cleavage after 20 hrs by fluorescence assay; method in brief: as §2
[16] = Free drug level in human; type: ADME, organism-based; settings: in vivo
[17] = Oral bioavailability in dog; type: ADME, organism-based, Canis lupus familiaris; settings: in vivo
[18] = target: Matrix metalloproteinase-14 (Homo sapiens, UniProt P50281); assay: Inhibition of recombinant human MMP-14 assessed as substrate cleavage after 20 hrs by fluorescence assay; method in brief: as §2
[19] = Inhibition of aggrecanase activity in IL-1-stimulated human osteoarthritis cartilage explant assessed as inhibition of aggrecan degradation measuring ARGSVIL neo-peptide release
[20] = Absolute bioavailability in rat; type: ADME, organism-based; settings: in vivo
[21] = Oral bioavailability in mouse; type: ADME, organism-based; settings: in vivo

Cytochrome P450 2C9, sequence (P11712 whole entry): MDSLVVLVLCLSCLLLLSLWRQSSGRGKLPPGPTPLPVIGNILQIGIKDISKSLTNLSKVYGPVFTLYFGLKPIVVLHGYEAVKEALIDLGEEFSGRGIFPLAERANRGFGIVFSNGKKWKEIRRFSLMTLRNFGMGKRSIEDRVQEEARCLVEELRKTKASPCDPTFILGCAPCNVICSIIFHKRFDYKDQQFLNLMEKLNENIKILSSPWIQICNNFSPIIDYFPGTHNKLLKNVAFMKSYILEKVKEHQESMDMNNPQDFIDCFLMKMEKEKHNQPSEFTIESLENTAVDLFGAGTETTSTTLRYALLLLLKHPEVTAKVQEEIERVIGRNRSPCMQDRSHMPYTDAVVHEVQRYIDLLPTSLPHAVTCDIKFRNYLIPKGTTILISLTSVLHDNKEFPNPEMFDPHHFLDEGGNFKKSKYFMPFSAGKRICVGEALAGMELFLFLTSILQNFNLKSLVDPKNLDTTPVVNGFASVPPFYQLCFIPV
72 kDa type IV collagenase, sequence (P08253 whole entry): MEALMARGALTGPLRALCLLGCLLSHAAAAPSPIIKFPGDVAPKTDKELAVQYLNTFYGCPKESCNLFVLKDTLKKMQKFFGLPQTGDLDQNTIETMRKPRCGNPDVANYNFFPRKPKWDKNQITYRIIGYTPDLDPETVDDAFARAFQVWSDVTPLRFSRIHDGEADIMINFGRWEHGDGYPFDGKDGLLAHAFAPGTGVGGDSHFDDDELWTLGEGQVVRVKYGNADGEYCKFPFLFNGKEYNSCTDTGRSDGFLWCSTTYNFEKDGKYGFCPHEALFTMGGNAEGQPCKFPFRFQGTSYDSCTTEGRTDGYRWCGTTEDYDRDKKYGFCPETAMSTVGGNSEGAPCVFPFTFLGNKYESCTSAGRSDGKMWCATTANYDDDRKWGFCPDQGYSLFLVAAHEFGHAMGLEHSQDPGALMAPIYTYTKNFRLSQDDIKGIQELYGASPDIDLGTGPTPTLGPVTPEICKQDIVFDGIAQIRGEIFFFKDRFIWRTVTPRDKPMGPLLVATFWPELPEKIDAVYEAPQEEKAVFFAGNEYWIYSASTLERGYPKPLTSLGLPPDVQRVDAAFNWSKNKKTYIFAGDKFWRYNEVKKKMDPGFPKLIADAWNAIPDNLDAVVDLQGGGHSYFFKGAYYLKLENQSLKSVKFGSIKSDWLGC
Cytochrome P450 2C19, sequence (P33261 whole entry, canonical isoform): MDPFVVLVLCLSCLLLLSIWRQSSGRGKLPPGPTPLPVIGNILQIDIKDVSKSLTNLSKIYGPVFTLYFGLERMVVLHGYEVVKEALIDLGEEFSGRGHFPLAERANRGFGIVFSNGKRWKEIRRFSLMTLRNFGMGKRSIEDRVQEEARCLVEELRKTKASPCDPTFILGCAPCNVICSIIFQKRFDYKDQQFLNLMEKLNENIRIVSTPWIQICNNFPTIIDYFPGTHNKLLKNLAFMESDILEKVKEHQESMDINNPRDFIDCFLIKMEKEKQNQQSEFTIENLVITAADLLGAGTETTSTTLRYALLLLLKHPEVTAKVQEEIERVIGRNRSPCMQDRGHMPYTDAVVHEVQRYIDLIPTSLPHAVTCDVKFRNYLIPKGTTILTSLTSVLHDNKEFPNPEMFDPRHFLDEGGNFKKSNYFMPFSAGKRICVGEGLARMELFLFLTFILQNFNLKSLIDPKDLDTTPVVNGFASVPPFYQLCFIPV

For `Cc1noc(C)c1CCC1CCN(S(=O)(=O)CC2(N(O)C=O)CCOCC2)CC1`, the bioavailability [1] was 45%, the half-life [2] was 8.9 h and the “inhibition (INH)” value (Cytochrome P450 2C19) was “Not Active”. It also gave a hepatocyte CLint [3] of less than 2 µL/min/1e6 cells, a clearance [4] of 24 mL/min/kg and a half-life [5] of 19.1 h. The Papp A→B at 10 µM [6] was 8.3 ×10⁻⁶ cm/s, the half-life [7] was 8.9 h and the pIC50 (Collagenase 3) was less than 4.51. It also gave a Vd [8] of 2.5 L/kg, a Vd [9] of 3 L/kg and a Vd [10] of 10.9 L/kg. For the same compound, the “inhibition (INH)” value (Cytochrome P450 1A2) was “Not Active”, the “inhibition (INH)” value (Cytochrome P450 2C9) was “Not Active” and the clearance [11] was 30 mL/min/kg. The half-life [12] was 2.6 h, the pIC50 (Interstitial collagenase) was less than 5.00 and the microsomal CLint [13] was 3.1 µL/min/mg. For the same compound, the fraction unbound [14] was greater than 0.5, the pIC50 [15] was less than 4.64 and the fraction unbound [16] was greater than 0.5. It also gave a bioavailability [17] of 52%, a pIC50 [18] of less than 4.64 and a pIC50 [19] of 6.92. For the same compound, the bioavailability [20] was 45% and the bioavailability [21] was 54%.
